{"data": "Measurements of several laboratories", "target": "Ribosomal protein S6 kinase beta-1 (RPS6KB1, Homo sapiens, UniProt P23443)"}
{"SMILES": "c1cnn2ncc(-c3ccnc(N4CCC45COC5)n3)c2c1", "test": "binding", "conditions": "1 µM", "remaining binding [%]": 66}
{"SMILES": "COc1ncc2cc3ccccc3nc2c1C#N", "test": "cell-free assay, competition with immobilised ligand", "conditions": "5 µM", "remaining binding [%]": 100}
{"SMILES": "O=C(O)c1cc(-c2ccc(C3CCNCC3)cc2)c2ccc(-c3ccc(C(F)(F)F)cc3)cc2c1", "test": "cell-free assay, competition with immobilised ligand", "conditions": "1 µM", "remaining binding [%]": 100}
{"SMILES": "O=C(NCCCN1CCOCC1)c1ccc(Nc2nccc(-c3cc4ccccc4s3)n2)cc1", "test": "binding, competition with immobilised ligand", "conditions": "1 µM", "remaining binding [%]": 92}
{"SMILES": "N#CC1(c2ccccn2)CCN(Cc2cc(C(=O)N3CCCC3)c(=O)n3ccccc23)CC1", "test": "binding, competition with immobilised ligand", "conditions": "1 µM", "remaining binding [%]": 34}
{"SMILES": "Cc1cnn2ncc(-c3ccnc(N(C)C)n3)c2c1", "test": "binding", "conditions": "1 µM", "remaining binding [%]": 82}
{"SMILES": "CNC(=O)c1ccc(Nc2ncc(C(F)(F)F)c(NCc3nccnc3N(C)S(C)(=O)=O)n2)cc1", "test": "cell-free assay, competition with immobilised ligand", "conditions": "0.1 µM", "remaining binding [%]": 96}
{"SMILES": "CN(c1nccc(-c2cnn3ncccc23)n1)C1CC1", "test": "binding", "conditions": "1 µM", "remaining binding [%]": 100}
{"SMILES": "NS(=O)(=O)c1cc(NC(=O)Cc2ccccc2)ccc1Oc1cccc(Cl)c1", "test": "cell-free assay, competition with immobilised ligand", "conditions": "1 µM", "remaining binding [%]": 69}
{"SMILES": "C=CC(=O)N1CCC(C(=O)NCC(=O)N2CCN(c3nc(-c4cnc(N)nc4C(F)F)nc(N4CCOCC4)n3)CC2)CC1", "test": "binding, competition with immobilised ligand", "conditions": "1 µM", "remaining binding [%]": 56}
{"SMILES": "CC1CCCN1c1nccc(-c2cnn3ncccc23)n1 (centres unmarked)", "test": "binding", "conditions": "1 µM", "remaining binding [%]": 100}
{"SMILES": "O=C(NCC1CCOCC1)c1n[nH]cc1NC(=O)c1c(F)cccc1F", "test": "binding, competition with immobilised ligand", "conditions": "1 µM", "remaining binding [%]": 87}
{"SMILES": "CN(C)C(=O)Cn1cc(-c2nc([C@@](C)(c3ccc(-c4cnc(N)nc4)cc3)C3CC3)no2)cn1", "test": "cell-free assay, competition with immobilised ligand", "conditions": "1 µM", "remaining binding [%]": 83}
{"SMILES": "C[C@@H]1CCN(c2nccc(-c3cnn4ncccc34)n2)C1", "test": "binding", "conditions": "1 µM", "remaining binding [%]": 87}
{"SMILES": "c1cncc(-c2cccc(Nc3nccc(NC4CCCCC4)n3)c2)c1", "test": "binding, competition with immobilised ligand", "conditions": "10 µM", "remaining binding [%]": 64}
{"SMILES": "O=C(c1ccc(Nc2nccc(-c3cc4ccccc4s3)n2)cc1)N1CCC(N2CCCC2)CC1", "test": "binding, competition with immobilised ligand", "conditions": "1 µM", "remaining binding [%]": 79}
{"SMILES": "O=C(NS(=O)(=O)c1ccc(NCC2CCOCC2)c([N+](=O)[O-])c1)c1ccc(N2CCN(Cc3ccc(C(F)(F)F)cc3-c3ccc(Cl)cc3)CC2)cc1Oc1cnc2[nH]ccc2c1", "test": "cell-free assay, competition with immobilised ligand", "conditions": "1 µM", "remaining binding [%]": 81}
{"SMILES": "N[C@H]1CCN(c2nccc(-c3cnn4ncccc34)n2)C1", "test": "binding", "conditions": "1 µM", "remaining binding [%]": 100}
{"SMILES": "Cc1cnc(Nc2ccc(C(=O)N3CCC(N4CCCC4)CC3)cc2)nc1-c1cc2ccccc2s1", "test": "binding, competition with immobilised ligand", "conditions": "1 µM", "remaining binding [%]": 36}
{"SMILES": "COc1cnc(Nc2cccc(S(N)(=O)=O)c2)nc1N1CCN(c2ccccc2)C(=O)C1", "test": "binding, competition with immobilised ligand", "conditions": "1 µM", "remaining binding [%]": 71}
